Assay results reported in ChEMBL document CHEMBL1126849, “Synthesis of A-ring fluorinated derivatives of (17 alpha,20E/Z)-[125I]iodovinylestradiols: effect on receptor binding and receptor-mediated target tissue uptake” (J Med Chem, 1993).

Experiments:
Conditions in all cases: in vivo
[1] = system: Rattus norvegicus; test: Biodistribution in kidney of immature female rat after 12 hour administration of 3 micro Ci (111 kBq) in the absence of 60 microg estradiol; assay type: ADME, organism-based
Outline: (§1)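 Immature female Long Evans rats (21–24 days, 45–70 g), unanesthetized in retention cages, given 3 µCi (111 kBq) 125I-labeled steroid i.v. via lateral tail vein. Vehicle was ethanol diluted in saline containing 1% Tween-80, giving 9% ethanol final. The blocking group received 60 µg unlabeled estradiol co-injected. Rats were killed under ether by axillary bleeding, and tissues were KCl-washed and gamma-counted. Data are %ID/g, mean ± SE, n=3–5.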

[2] = system: Rattus norvegicus; test: Biodistribution in kidney of immature female rat after 1 hr administration of 3 micro Ci (111 kBq) in the absence of 60 microg estradiol; assay type: ADME, organism-based; outline: as §1
[3] = system: Rattus norvegicus; test: Biodistribution in kidney of immature female rat after 1 hr administration of 3 micro Ci (111 kBq) in the presence of (+E2); assay type: ADME, organism-based; outline: as §1
[4] = system: Rattus norvegicus; test: Biodistribution in liver of immature female rat after 3 hour administration of 3 micro Ci (111 kBq) in the absence of 60 microg estradiol; assay type: ADME, organism-based; outline: as §1
[5] = system: Rattus norvegicus; test: Biodistribution in lungs of immature female rat after 1 hr administration of 3 micro Ci (111 kBq) in the absence of 60 microg estradiol; assay type: ADME, organism-based, Lung; outline: as §1
[6] = system: Rattus norvegicus; test: Biodistribution in fat of immature female rat after 5 hour administration of 3 micro Ci (111 kBq) in the absence of 60 microg estradiol; assay type: ADME, organism-based, Adipose tissue; outline: as §1
[7] = system: Rattus norvegicus; test: Biodistribution in muscle of immature female rat after 12 hour administration of 3 micro Ci (111 kBq) in the absence of 60 microg estradiol; assay type: ADME, organism-based, Muscle tissue
Outline: (§2)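 Immature female Long Evans rats (21–24 days, 45–70 g), three to five per group, given 125I-labeled steroid (3 μCi, 111 kBq) by lateral tail vein without anesthesia. Vehicle: ethanol diluted in saline with 1% Tween-80, final ethanol 9%, 0.22 μm filtered. +E2 groups received 60 μg unlabeled estradiol co-injected. Killed under ether at set times; tissues KCl-washed, blotted, weighed, gamma counted; %ID/g, mean with SE.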

[8] = system: Rattus norvegicus; test: Biodistribution in muscle of immature female rat after 1 hr administration of 3 micro Ci (111 kBq) in the absence of 60 microg estradiol; assay type: ADME, organism-based, Muscle tissue; outline: as §2
[9] = system: Rattus norvegicus; test: Biodistribution in muscle of immature female rat after 1 hr administration of 3 micro Ci (111 kBq) in the presence of (+E2); assay type: ADME, organism-based, Muscle tissue; outline: as §2
[10] = system: Rattus norvegicus; test: Biodistribution in muscle of immature female rat after 5 hour administration of 3 micro Ci (111 kBq) in the absence of 60 microg estradiol; assay type: ADME, organism-based, Muscle tissue; outline: as §2
[11] = system: Rattus norvegicus; test: Biodistribution in spleen of immature female rat after 12 hour administration of 3 micro Ci (111 kBq) in the absence of 60 microg estradiol; assay type: ADME, organism-based; outline: as §2
[12] = system: Rattus norvegicus; test: Biodistribution in spleen of immature female rat after 3 hour administration of 3 micro Ci (111 kBq) in the absence of 60 microg estradiol; assay type: ADME, organism-based; outline: as §2
[13] = system: Rattus norvegicus; test: Biodistribution in blood of immature female rat after 12 hour administration of 3 micro Ci (111 kBq) in the absence of 60 microg estradiol; assay type: ADME, organism-based; outline: as §1
[14] = system: Rattus norvegicus; test: Biodistribution in blood of immature female rat after 1 hr administration of 3 micro Ci (111 kBq) in the absence of 60 microg estradiol; assay type: ADME, organism-based; outline: as §1
[15] = system: Rattus norvegicus; test: Biodistribution in blood of immature female rat after 3 hour administration of 3 micro Ci (111 kBq) in the absence of 60 microg estradiol; assay type: ADME, organism-based; outline: as §1
[16] = system: Rattus norvegicus; test: Biodistribution in blood of immature female rat after 5 hour administration of 3 micro Ci (111 kBq) in the absence of 60 microg estradiol; assay type: ADME, organism-based; outline: as §1
[17] = system: Rattus norvegicus; test: Biodistribution in kidney of immature female rat after 3 hour administration of 3 micro Ci (111 kBq) in the absence of 60 microg estradiol; assay type: ADME, organism-based; outline: as §1
[18] = system: Rattus norvegicus; test: Biodistribution in liver of immature female rat after 12 hour administration of 3 micro Ci (111 kBq) in the absence of 60 microg estradiol; assay type: ADME, organism-based; outline: as §1
[19] = system: Rattus norvegicus; test: Biodistribution in liver of immature female rat after 1 hr administration of 3 micro Ci (111 kBq) in the absence of 60 microg estradiol; assay type: ADME, organism-based; outline: as §1
[20] = system: Rattus norvegicus; test: Biodistribution in thyroid of immature female rat after 1 hr administration of 3 micro Ci (111 kBq) in the presence of (+E2); assay type: ADME, organism-based, Thyroid gland; outline: as §2
[21] = system: Rattus norvegicus; test: Biodistribution in uterus / spleen, muscle, lungs of immature female rat after 1 hr administration of 3 micro Ci (111 kBq) in the absence of 60 microg estradiol; assay type: ADME, organism-based
Outline: (§3)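 Same in vivo procedure: immature female Long Evans rats (21–24 days), three to five per group, 3 μCi (111 kBq) tracer i.v. via tail vein in 9% ethanol/saline/1% Tween-80, ± 60 μg estradiol co-injected at 1 h. Uterus %ID/g (gamma counting) divided by blood, or by nontarget organ (muscle, spleen, lungs), %ID/g to give ratios.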

[22] = system: Rattus norvegicus; test: Biodistribution in uterus / spleen, muscle, lungs of immature female rat after 3 hour administration of 3 micro Ci (111 kBq) in the absence of 60 microg estradiol; assay type: ADME, organism-based
Outline: (§4)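 Immature female Long Evans rats (21–24 days, 45–70 g), 3–5 per group, unanesthetized in retention cages, given 3 μCi (111 kBq) 125I-labeled steroid by lateral tail vein. Vehicle: ethanol diluted with saline containing 1% Tween-80, final ethanol 9%. +E2 group co-injected 60 μg unlabeled estradiol (1 h only). Killed under ether; tissues KCl-washed, weighed, gamma-counted. Output: %ID/g (mean, SE) and uterus to blood or nontarget (muscle, spleen, lungs) ratios.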

[23] = system: Rattus norvegicus; test: Biodistribution in uterus / spleen, muscle, lungs of immature female rat after 5 hour administration of 3 micro Ci (111 kBq) in the absence of 60 microg estradiol; assay type: ADME, organism-based; outline: as §4
[24] = system: Rattus norvegicus; test: Biodistribution in uterus of immature female rat after 1 hr administration of 3 micro Ci (111 kBq) in the absence of 60 microg estradiol; assay type: ADME, organism-based; outline: as §4
[25] = system: Rattus norvegicus; test: Biodistribution in thyroid of immature female rat after 5 hour administration of 3 micro Ci (111 kBq) in the absence of 60 microg estradiol; assay type: ADME, organism-based, Thyroid gland; outline: as §2
[26] = system: Rattus norvegicus; test: Biodistribution in uterus / blood of immature female rat after 12 hour administration of 3 micro Ci (111 kBq) in the absence of 60 microg estradiol; assay type: ADME, organism-based; outline: as §3

SMILES | ID/g [1] [%] | ID/g [2] [%] | ID/g [3] [%] | ID/g [4] [%] | ID/g [5] [%] | ID/g [6] [%] | ID/g [7] [%] | ID/g [8] [%] | ID/g [9] [%] | ID/g [10] [%] | ID/g [11] [%] | ID/g [12] [%] | ID/g [13] [%] | ID/g [14] [%] | ID/g [15] [%] | ID/g [16] [%] | ID/g [17] [%] | ID/g [18] [%] | ID/g [19] [%] | ID/g [20] [%] | other results
C[C@@H]1Cc2c(ccc(O)c2F)[C@H]2CC[C@@]3(C)[C@@H](CC[C@@]3(O)/C=C\I)[C@H]12 | 0.29 | 1.07 | 0.79 | 1.18 | 0.71 | 1.7 | 0.16 | 0.45 | 0.44 | 0.34 | 0.25 | 0.72 | 0.21 | 0.44 | 0.39 | 0.36 | 0.85 | 0.8 | 1.35 | 98 | ID/g [21]: 5.41%; Uterus to nontarget tissue (spleen, muscle, lungs) uptake ratio [22]: 8.32%; ID/g [23]: 9.44%; ID/g [24]: 3.55%; ID/g [25]: 380%; Uterus-to-blood radioactivity ratio (dimensionless) [26]: 16.64%
CO[C@H]1C[C@@]2(C)[C@@H](CC[C@@]2(O)/C=C/I)[C@@H]2CCc3cc(O)c(F)cc3[C@H]21 | 0.15 | 1.44 | 1.58 | 3.56 | 0.95 | 1.57 | 0.07 | 0.87 | 1.02 | 0.45 | 0.18 | 0.8 | 0.11 | 0.45 | 0.38 | 0.32 | 0.96 | 1.48 | 3.5 | 243 | uterus-to-nontarget tissue uptake ratio [21]: 4.78%; Uterus to nontarget tissue (spleen, muscle, lungs) uptake ratio [22]: 8.2%; uterus to nontarget tissue ratio [23]: 8.56%; ID/g [24]: 4.41%; ID/g [25]: 412%; Uterus-to-blood radioactivity ratio (dimensionless) [26]: 10.45%
C[C@@H]1Cc2c(ccc(O)c2F)[C@H]2CC[C@@]3(C)[C@@H](CC[C@@]3(O)/C=C/I)[C@H]12 | 0.32 | 1.41 | 1.82 | 3.44 | 1.47 | 4.59 | 0.16 | 0.75 | 0.97 | 0.56 | 0.19 | 0.91 | 0.17 | 0.38 | 0.32 | 0.39 | 0.95 | 1.57 | 4.36 | 56 | uterus-to-nontarget tissue uptake ratio [21]: 5.03%; Uterus to nontarget tissue (spleen, muscle, lungs) uptake ratio [22]: 7.15%; uterus to nontarget tissue ratio [23]: 9.38%; ID/g [24]: 4.71%; ID/g [25]: 114%; Uterus-to-blood radioactivity ratio (dimensionless) [26]: 17.87%
CO[C@H]1C[C@@]2(C)[C@@H](CC[C@@]2(O)/C=C\I)[C@@H]2CCc3c(ccc(O)c3F)[C@H]21 | 1.23 | 1.64 | 1.36 | 1.21 | 0.84 | 0.75 | 0.27 | 0.66 | 0.77 | 0.4 | 0.7 | 0.72 | 0.25 | 0.66 | 0.56 | 0.51 | 1.08 | 0.83 | 2 | 441 | uterus-to-nontarget tissue uptake ratio [21]: 7.3%; Uterus to nontarget tissue (spleen, muscle, lungs) uptake ratio [22]: 11.77%; uterus to nontarget tissue ratio [23]: 21.03%; ID/g [24]: 6.87%; ID/g [25]: 2369%; Uterus-to-blood radioactivity ratio (dimensionless) [26]: 34.58%

Further lines, with some results ahead:

ID/g [1] [%] | ID/g [2] [%] | ID/g [3] [%] | ID/g [4] [%] | ID/g [5] [%] | ID/g [6] [%] | ID/g [7] [%] | ID/g [8] [%] | ID/g [9] [%] | ID/g [10] [%] | ID/g [11] [%] | ID/g [12] [%] | ID/g [13] [%] | ID/g [14] [%] | ID/g [15] [%] | ID/g [16] [%] | ID/g [17] [%] | ID/g [18] [%] | ID/g [19] [%] | ID/g [20] [%] | SMILES | other results
0.36 | 1.11 | 0.62 | 1.81 | 0.56 | 2.2 | 0.19 | 0.53 | 0.29 | 0.29 | 0.47 | 0.74 | 0.32 | 0.45 | 0.32 | 0.33 | 0.69 | 1.69 | 2.19 | 204 | C[C@@H]1Cc2cc(O)c(F)cc2[C@H]2CC[C@@]3(C)[C@@H](CC[C@@]3(O)/C=C\I)[C@H]12 | uterus-to-nontarget tissue uptake ratio [21]: 5.13%; Uterus to nontarget tissue (spleen, muscle, lungs) uptake ratio [22]: 7.35%; uterus to nontarget tissue ratio [23]: 8.94%; ID/g [24]: 3.76%; ID/g [25]: 424%; Uterus-to-blood radioactivity ratio (dimensionless) [26]: 18.13%
0.15 | 0.63 | 0.49 | 1.53 | 0.54 | 1.28 | 0.17 | 0.61 | 0.31 | 0.21 | 0.12 | 0.43 | 0.12 | 0.29 | 0.2 | 0.17 | 0.29 | 1 | 2.29 | 114 | C[C@@H]1Cc2cc(O)c(F)cc2[C@H]2CC[C@@]3(C)[C@@H](CC[C@@]3(O)/C=C/I)[C@H]12 | uterus-to-nontarget tissue uptake ratio [21]: 3.3%; Uterus to nontarget tissue (spleen, muscle, lungs) uptake ratio [22]: 3%; uterus to nontarget tissue ratio [23]: 3.61%; ID/g [24]: 1.03%; ID/g [25]: 203%; Uterus-to-blood radioactivity ratio (dimensionless) [26]: 2.99%
